The record followed here is ChEMBL document CHEMBL4130484, “Identification and optimization of novel 6-acylamino-2-aminoquinolines as potent Hsp90 C-terminal inhibitors” (Eur J Med Chem, 2017).

The subject of experiment [1] is MCF7. Kind of experiment: Growth inhibition of human MCF7 cells at 50 uM incubated for 72 hrs by MTT assay. The following applies: MCF7, 72 h, read-out: GI. The experiment is classed as functional. The method, boiled down: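 MTT screen in MCF7 cells at a single concentration of 50 µM; growth inhibition rate recorded.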
In experiment [2] the test system is MCF7. The experiment is described as follows: Antiproliferative activity against human MCF7 cells incubated for 72 hrs by MTT assay. The experiment is classed as functional, cell-based. The note with it: MCF7, 72 h. The method in brief: (§1)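 MTT antiproliferation assay in MCF7 and SKBr3 breast cancer cells; IC50 determined.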
Experiment [3] has as its system SK-BR-3. The experiment is described as follows: Antiproliferative activity against human SKBR3 cells incubated for 72 hrs by MTT assay. It is filed as functional, cell-based. The note with it: SK-BR-3, 72 h. The method in brief:
as §1

Some results are limits rather than exact numbers.

Turning to `O=C(Nc1nc(C(=O)NCCCN2CCCC2=O)cs1)c1ccc2c(c1)OCO2`, the inhibition of growth at 50 µM in experiment [1] was less than 50%.

For the compound `COc1ccc(C(=O)Nc2ccc3nc(SCC(=O)N4CCCC4)sc3c2)cc1`, the inhibition of growth at 50 µM in experiment [1] amounted to 62.5%.

Consider `CCN1CCN(Cc2nc3ccc(NC(=O)c4ccc(OC)cc4)cc3n2C(C)C)CC1`, for which the inhibition of growth at 50 µM in experiment [1] worked out at 55%.

As to `COc1ccc(NC(=O)c2nnc(COCC(=O)NCCN(C)C)s2)cc1`, the inhibition of growth at 50 µM in experiment [1] was less than 50%.

For `CCn1c(C(=O)NCCN2CCOCC2)cc2cc(NC(=O)c3ccc(F)cc3)ccc21`, the inhibition of growth at 50 µM in experiment [1] was less than 50%.

Consider `CCN(CC)CCOC(=O)c1ccc(NC(=O)c2ccc(OC)cc2)cc1`, for which the inhibition of growth at 50 µM in experiment [1] was less than 50%.

As to `COc1ccc(C(=O)Nc2nc(CC(=O)N3CCN(c4ccccc4)CC3)cs2)cc1OC`, the inhibition of growth at 50 µM in experiment [1] was less than 50%.

`COc1ccc(C(=O)Nc2ccc3nc(CN4CCN(C)CC4)n(C)c3c2)cc1OC`: in experiment [1], the inhibition of growth at 50 µM stood at 50.8%.

As to `CCN1CCN(CCCNC(=O)c2nc(-c3nn(-c4ccc(C)cc4)c(=O)n(C)c3=O)no2)CC1`, the inhibition of growth at 50 µM in experiment [1] was less than 50%.

With `COCc1nnc(C(=O)Nc2ccc(C(=O)NCCCN3CCCCC3)cc2)s1`, in experiment [1], the inhibition of growth at 50 µM was less than 50%.

`COc1ccc(C(=O)Nc2cnn(-c3ncc(N4CCSCC4)cn3)c2)cc1F`: the inhibition of growth at 50 µM in experiment [1] is less than 50%.

With `CCN1CCN(C(=O)CSCc2nnc(C(=O)Nc3ccc(OC)cc3)s2)CC1`, in experiment [1], the inhibition of growth at 50 µM is less than 50%.

For the compound `O=C(NCCCN1CCOCC1)c1ccc(NC(=O)c2nnc(COc3ccccc3)s2)cc1`, the inhibition of growth at 50 µM in experiment [1] is 50.6%.

Turning to `CCCOc1cccc(C(=O)NC(=S)Nc2ccc(N3CCCCC3)c(Cl)c2)c1`, the inhibition of growth at 50 µM in experiment [1] is less than 50%.

With `O=C(Nc1nc(C(=O)NCCN2CCCCC2)cs1)c1ccc2c(c1)OCO2`, the inhibition of growth at 50 µM in experiment [1] was less than 50%.

Turning to `CCN1CCN(c2cc(C)c3cc(NC(=O)c4ccc(Cl)cc4)ccc3n2)CC1`, the half-maximal inhibitory concentration (IC50) in experiment [2] was 1.53 µM; in experiment [3] it was 3.02 µM.

With `CCN1CCN(c2cc(C)c3cc(NC(=O)c4cc5ccccc5[nH]4)ccc3n2)CC1`, the 50% inhibitory concentration (IC50) in experiment [2] amounted to 2.95 µM; in experiment [3] it was 2.55 µM.

As for `CCN1CCN(c2cc(C)c3cc(NC(=O)c4ccc(OC)c(OC)c4)ccc3n2)CC1`, the values for the IC50 in experiment [2] and in experiment [3] were 3.65 µM and 2.71 µM, respectively.

Regarding `CCN1CCN(c2cc(C)c3cc(NC(=O)c4ccccc4)ccc3n2)CC1`, the IC50 in experiment [2] was determined as 14.2 µM; in experiment [3] it was 18.4 µM.

For `CCN1CCN(c2cc(C)c3cc(NC(=O)c4ccc5c(c4)OCO5)ccc3n2)CC1`, the concentration for half-maximal inhibition (IC50) in experiment [2] amounted to 4.61 µM; in experiment [3], 12.6 µM.

As to `COc1cc(NC(=O)N2CCC(CC(=O)NCCN3CCCC3)CC2)cc(OC)c1OC`, the inhibition of growth at 50 µM in experiment [1] is less than 50%.

Regarding `Cc1cc(N2CCCC2)nc2ccc(NC(=O)c3ccc(Cl)c(Cl)c3)cc12`, the values for the concentration for half-maximal inhibition (IC50) in experiment [2] and in experiment [3] were 26.3 µM and 43.4 µM, respectively.

On to `CCN(CC)c1cc(C)c2cc(NC(=O)c3ccc(Cl)c(Cl)c3)ccc2n1`, for which the IC50 was greater than 50 µM in experiment [2] and 41.2 µM in experiment [3].

Consider `CCc1ccc(C(=O)Nc2ccc3nc(N4CCN(CC)CC4)cc(C)c3c2)cc1`, for which the IC50 amounted to 3.06 µM in experiment [2] and 9.85 µM in experiment [3].

As for `COc1ccc(-c2noc(C(=O)NCc3ccc(CN4CCOCC4)cc3)n2)cc1OC`, the inhibition of growth at 50 µM in experiment [1] was less than 50%.

With `CCc1ccccc1C(=O)Nc1ccc2nc(N3CCN(CC)CC3)cc(C)c2c1`, the 50% inhibitory concentration (IC50) was 15.8 µM in experiment [2] and 23.9 µM in experiment [3].

`CCN1CCN(c2cc(C)c3cc(NC(=O)c4ccccc4F)ccc3n2)CC1`: the IC50 stood at 32.6 µM in experiment [2] and 38.1 µM in experiment [3].
